# Results taken from ChEMBL document CHEMBL5303300, “EUbOPEN Chemogenomics Library - Multiplex” (2023).
# Where “and” joins values, the source holds several entries; their conditions need not be identical. Equal values may be shown once.
# System: HEK-293T
# Assay: Multiplex assay against HEK293T
# Assay type: toxicity, cell-based
# Details: human, number of replicates 2
# Outline: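 Live cells were stained at seeding with Hoechst33342, BioTracker Green Microtubule Cytoskeleton Dye, MitoTracker Red and Annexin V Alexa Fluor 680. Following compound addition, they were imaged on a CQ1 microscope at 37°C and 5% CO2 and gated by CellPathfinder machine learning into Hoechst high-intensity objects or normal cells, with normal cells split into healthy, pyknosed or fragmented nuclei and pyknosed cells into mitotic or apoptotic. Tubulin, mitochondrial-mass and membrane-permeability phenotypes are per cents of healthy-nucleus cells.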
# [1] = 12 h, 1 µM, compound concentration 1 uM
# [2] = 12 h, 10 µM, compound concentration 10 uM
# [3] = 24 h, 1 µM, compound concentration 1 uM
# [4] = 24 h, 10 µM, compound concentration 10 uM
# [5] = 48 h, 1 µM, compound concentration 1 uM
# [6] = 48 h, 10 µM, compound concentration 10 uM
compound,measurement,setting,value
CN(C)CC#Cc1ccc2[nH]c3c(c2c1)-c1nc(N)ncc1CCC3,Population Apoptotic (%),[1],52%
same,Population Fragmented Nuclei (%),[1],2% and 4%
same,Population Healthy Nuclei (%),[1],81% and 82%
same,Population Hoechst High Intensity Objects (%),[1],11% and 14%
same,Population Membrane Permeable-Phenotype (%),[1],8%
same,Population Mitochondria Different-Phenotype (%),[1],31% and 24%
same,Population Mitotic Cells (%),[1],47%
same,Population Normal (%),[1],89% and 85%
same,Population Pyknosed Nuclei (%),[1],16% and 12%
same,Population Tubulin-Different-Phenotype (%),[1],96%
same,Total Cell Count,[1],491 and 406
same,Population Apoptotic (%),[2],52% and 44%
same,Population Fragmented Nuclei (%),[2],3%
same,Population Healthy Nuclei (%),[2],73%
same,Population Hoechst High Intensity Objects (%),[2],12%
same,Population Membrane Permeable-Phenotype (%),[2],5% and 4%
same,Population Mitochondria Different-Phenotype (%),[2],28% and 23%
same,Population Mitotic Cells (%),[2],47% and 55%
same,Population Normal (%),[2],87%
same,Population Pyknosed Nuclei (%),[2],22% and 23%
same,Population Tubulin-Different-Phenotype (%),[2],93% and 96%
same,Total Cell Count,[2],350 and 360
same,Population Apoptotic (%),[3],50% and 63%
same,Population Fragmented Nuclei (%),[3],6% and 8%
same,Population Healthy Nuclei (%),[3],83% and 80%
same,Population Hoechst High Intensity Objects (%),[3],11%
same,Population Membrane Permeable-Phenotype (%),[3],14% and 19%
same,Population Mitochondria Different-Phenotype (%),[3],11% and 8%
same,Population Mitotic Cells (%),[3],49% and 36%
same,Population Normal (%),[3],88%
same,Population Pyknosed Nuclei (%),[3],9% and 11%
same,Population Tubulin-Different-Phenotype (%),[3],97% and 95%
same,Total Cell Count,[3],646 and 621
same,Population Apoptotic (%),[4],50% and 55%
same,Population Fragmented Nuclei (%),[4],3% and 5%
same,Population Healthy Nuclei (%),[4],75% and 77%
same,Population Hoechst High Intensity Objects (%),[4],16% and 11%
same,Population Membrane Permeable-Phenotype (%),[4],8% and 5%
same,Population Mitochondria Different-Phenotype (%),[4],12% and 9%
same,Population Mitotic Cells (%),[4],50% and 44%
same,Population Normal (%),[4],83% and 88%
same,Population Pyknosed Nuclei (%),[4],20% and 16%
same,Population Tubulin-Different-Phenotype (%),[4],88% and 94%
same,Total Cell Count,[4],381 and 452
same,Population Apoptotic (%),[5],54% and 48%
same,Population Fragmented Nuclei (%),[5],17%
same,Population Healthy Nuclei (%),[5],78% and 77%
same,Population Hoechst High Intensity Objects (%),[5],13% and 9%
same,Population Membrane Permeable-Phenotype (%),[5],34% and 42%
same,Population Mitochondria Different-Phenotype (%),[5],0%
same,Population Mitotic Cells (%),[5],45% and 51%
same,Population Normal (%),[5],86% and 90%
same,Population Pyknosed Nuclei (%),[5],4%
same,Population Tubulin-Different-Phenotype (%),[5],85% and 83%
same,Total Cell Count,[5],1491 and 1520
same,Population Apoptotic (%),[6],47% and 50%
same,Population Fragmented Nuclei (%),[6],8% and 6%
same,Population Healthy Nuclei (%),[6],71% and 79%
same,Population Hoechst High Intensity Objects (%),[6],20% and 18%
same,Population Membrane Permeable-Phenotype (%),[6],9% and 11%
same,Population Mitochondria Different-Phenotype (%),[6],1% and 0%
same,Population Mitotic Cells (%),[6],52% and 49%
same,Population Normal (%),[6],79% and 81%
same,Population Pyknosed Nuclei (%),[6],19% and 13%
same,Population Tubulin-Different-Phenotype (%),[6],93% and 90%
same,Total Cell Count,[6],505 and 520
CS(=O)(=O)c1ccc(C(=O)Nc2cccc(COc3ccc(Br)cc3CN3CC[C@@H](O)C3)c2)c(Cl)c1.O=CO,Population Apoptotic (%),[1],57% and 47%
same,Population Healthy Nuclei (%),[1],78% and 79%
same,Population Mitotic Cells (%),[1],42% and 52%
same,Total Cell Count,[1],501 and 560
same,Population Apoptotic (%),[2],44% and 57%
same,Population Healthy Nuclei (%),[2],87% and 85%
same,Population Mitotic Cells (%),[2],55% and 42%
same,Total Cell Count,[2],619 and 489
same,Population Apoptotic (%),[3],54% and 48%
same,Population Healthy Nuclei (%),[3],84% and 83%
same,Population Mitotic Cells (%),[3],45% and 51%
same,Total Cell Count,[3],735 and 812
same,Population Apoptotic (%),[4],50% and 66%
same,Population Healthy Nuclei (%),[4],85% and 84%
same,Population Mitotic Cells (%),[4],50% and 33%
same,Total Cell Count,[4],658 and 521
same,Population Apoptotic (%),[5],30% and 25%
same,Population Healthy Nuclei (%),[5],85%
same,Population Mitotic Cells (%),[5],69% and 75%
same,Total Cell Count,[5],1702 and 1674
same,Population Apoptotic (%),[6],40% and 59%
same,Population Healthy Nuclei (%),[6],85%
same,Population Mitotic Cells (%),[6],60% and 40%
same,Total Cell Count,[6],998 and 697
CS(=O)(=O)c1ccc(C(=O)Nc2cccc(COc3ccc(Br)cc3CN[C@H]3CCC[C@@H]3O)c2)c(Cl)c1.O=CO,Population Apoptotic (%),[1],63% and 58%
same,Population Healthy Nuclei (%),[1],76% and 80%
same,Population Mitotic Cells (%),[1],36% and 41%
same,Population Normal (%),[1],91% and 92%
same,Total Cell Count,[1],550 and 522
same,Population Apoptotic (%),[2],66% and 59%
same,Population Healthy Nuclei (%),[2],84% and 88%
same,Population Mitotic Cells (%),[2],33% and 40%
same,Population Normal (%),[2],91% and 90%
same,Total Cell Count,[2],631 and 603
same,Population Apoptotic (%),[3],55% and 58%
same,Population Healthy Nuclei (%),[3],80% and 83%
same,Population Mitotic Cells (%),[3],44% and 41%
same,Population Normal (%),[3],90%
same,Total Cell Count,[3],792 and 800
same,Population Apoptotic (%),[4],60% and 67%
same,Population Healthy Nuclei (%),[4],85% and 79%
same,Population Mitotic Cells (%),[4],39% and 32%
same,Population Normal (%),[4],91% and 87%
same,Total Cell Count,[4],623 and 546
same,Population Apoptotic (%),[5],20% and 29%
same,Population Healthy Nuclei (%),[5],86% and 87%
same,Population Mitotic Cells (%),[5],79% and 70%
same,Population Normal (%),[5],91% and 92%
same,Total Cell Count,[5],1777 and 1587
same,Population Apoptotic (%),[6],60% and 78%
same,Population Healthy Nuclei (%),[6],86% and 80%
same,Population Mitotic Cells (%),[6],40% and 21%
same,Population Normal (%),[6],89% and 90%
same,Total Cell Count,[6],671 and 634
